Measurements of several laboratories.
Protocols differ between the studies behind these lines.
Cell line: A-375
Effect on: cell growth or viability

CNc1nc2ccccc2n2c(-c3cccc(OC)c3)cnc12  IC50 (neutral red; 96 h): 230 nM
Cn1nccc1Nc1nccc(-c2ccn([C@H](CO)c3ccc(Cl)c(F)c3)c(=O)c2)n1  IC50 (resazurin; 96 h): 130 nM
COc1cc(C(=O)c2csc(-c3ccccc3)n2)cc(OC)c1OC  IC50 (SRB; 96 h): 28 nM
CNC(=O)c1cc(Oc2ccc(NC(=O)Nc3ccc(Cl)c(C(F)(F)F)c3)cc2)ccn1  EC50: 4000 nM
O=C(O)/C=C/c1ccc(O)c(O)c1  IC50 (MTT): 4800 nM
CN(C)CCOc1ccc(-c2nc(-c3ccncc3)c(-c3ccc4c(c3)CC/C4=N\O)[nH]2)cc1  EC50: 30 nM
COc1cc(Nc2nccc(-c3cnn4nc(OC)ccc34)n2)cc(C(F)(F)F)c1  IC50 (ATP luminescence): 97 nM
CC(=O)c1ccc(N=Nc2c(C(=O)O)cc(O)c(O)c2O)cc1  IC50 (MTT): 12900 nM
Cn1nccc1Nc1nccc(-c2cc3c(s2)C(C)(C)N(CCN2CCOCC2)C3=O)n1  IC50 (resazurin; 96 h): 350 nM
O=C(O)c1cc(O)c(O)c(O)c1  IC50 (MTT): 18700 nM
CC(C)C[C@H](NC(=O)[C@H](Cc1ccccc1)NC(=O)c1cnccn1)B(O)O  IC50 (ATP luminescence): 11 nM
